As a reminder, the IC50 is the concentration at which inhibition is half-maximal. A higher IC50 goes with weaker potency in that assay.

SMILES strings stand for the structures.

The target in test [1] is Glutamate NMDA receptor. Description: Tested for binding affinity against NMDA receptor, from rat synaptic membrane, using [3H]-CPP as the radioligand. The method, boiled down:
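Rat whole-brain crude synaptic membranes, Triton X-100 treated and frozen at -70 °C; 0.2–0.5 mg protein incubated 15 min at 23 °C with 8 nM [3H]CPP in 50 mM Tris HCl pH 7.6. Nonspecific binding defined with 1.0 mM NMDA. Bound ligand separated by centrifugation and counted by scintillation. Triplicates, 5–10 concentrations; IC50 with 95% confidence limits.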

Test [2] has as its target Glutamate NMDA receptor. Description: Tested for binding affinity against NMDA receptor, from rat synaptic membrane, using [3H]TCP as the radioligand. In short, it runs like this: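 Stimulated binding assay on rat whole-brain synaptic membranes in 5.0 mM Tris HCl pH 7.4. […] 100 μM MK-801 defines nonspecific binding. Filtration through PEI-soaked glass-fiber filters, then scintillation counting. Triplicates, 5–10 concentrations; IC50 with 95% confidence limits.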

In test [3] the target is Glutamate NMDA receptor. Description: Tested for binding affinity against NMDA receptor, from rat synaptic membrane, using [3H]glycine as the radioligand. In short, it runs like this: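 Rat whole-brain synaptic membranes washed and resuspended in 50 mM Tris citrate. Separation by centrifugation, then scintillation counting.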

Turning to `NC(Cc1nc2ccccc2nc1CCP(=O)(O)O)C(=O)O` (configuration not stated), at Glutamate NMDA receptor [1], the concentration for half-maximal inhibition (IC50) was above 1 µM.
In the case of `Cc1cc2nc(CC(N)C(=O)O)c(CP(=O)(O)O)nc2cc1C` (configuration not stated), the half-maximal inhibitory concentration (IC50) on Glutamate NMDA receptor [1] came to 0.0223 µM; at Glutamate NMDA receptor [2] it was 16.4 µM.
For `NC(Cc1nc2cc3ccccc3cc2nc1CP(=O)(O)O)C(=O)O` (configuration not stated), in that order: 0.0065 µM and 5.6 µM.
`NC(Cc1nc2cc(F)c(F)cc2nc1CP(=O)(O)O)C(=O)O` (configuration not stated) had an IC50 at Glutamate NMDA receptor [1] of 0.166 µM.
For `NC(Cc1nc2ccc(Cl)cc2nc1CP(=O)(O)O)C(=O)O` (configuration not stated), the results for the concentration for half-maximal inhibition (IC50) at Glutamate NMDA receptor [1], on Glutamate NMDA receptor [2] and at Glutamate NMDA receptor [3] were 0.038 µM, 13.9 µM and 1.8 µM, respectively.
Taken in the same sequence, the figures for `NC(Cc1nc2cc(Cl)ccc2nc1CP(=O)(O)O)C(=O)O` (configuration not stated) were 0.024 µM, 8.6 µM and above 100 µM.
The compound `CCOC(=O)C(N)Cc1nc2ccccc2nc1CP(=O)(O)O` (configuration not stated) gave an IC50 on Glutamate NMDA receptor [1] above 1 µM.
With `COc1cc2nc(CC(N)C(=O)O)c(CP(=O)(O)O)nc2cc1OC` (configuration not stated), the IC50 on Glutamate NMDA receptor [1] turned out to be 0.832 µM.
Still for that read-out and setting: the result for `NC(Cc1nc2c(Cl)ccc(Cl)c2nc1CP(=O)(O)O)C(=O)O` (configuration not stated) reads 0.245 µM.
For the compound `O=C(O)C1CN(CCCP(=O)(O)O)CCN1` (configuration not stated), the results for the IC50 at Glutamate NMDA receptor [1] and at Glutamate NMDA receptor [3] were 0.113 µM and above 100 µM, respectively.
With `NC(Cc1nc2ccccc2nc1/C=C/P(=O)(O)O)C(=O)O` (configuration not stated), the IC50 on Glutamate NMDA receptor [1] is above 1 µM.
In turn, `NC(Cc1cc2nccnc2cc1CP(=O)(O)O)C(=O)O` (configuration not stated) displayed an IC50 on Glutamate NMDA receptor [1] above 1 µM.
Take `NC(Cc1nc2cc(Cl)c(Cl)cc2nc1CP(=O)(O)O)C(=O)O` (configuration not stated): the IC50 on Glutamate NMDA receptor [1] amounted to 0.0034 µM; at Glutamate NMDA receptor [2], 11.7 µM; at Glutamate NMDA receptor [3] it was 0.61 µM.
`NC(Cc1nc2ccccc2nc1CP(=O)(O)O)C(=O)O` (single isomer, unassigned; (+)) displayed an IC50 at Glutamate NMDA receptor [1] above 1 µM.
In the case of `NC(Cc1nc2ccccc2nc1CP(=O)(O)O)C(=O)O` (stereo in doubt; 7), the IC50 on Glutamate NMDA receptor [1] is 0.119 µM; on Glutamate NMDA receptor [2], 28 µM; at Glutamate NMDA receptor [3] it was 4.7 µM.
Regarding `NC(Cc1nc2ccccc2nc1CP(=O)(O)O)C(=O)O` (stereo in doubt; 9), the half-inhibitory concentration (IC50) on Glutamate NMDA receptor [1] came to 0.0293 µM; on Glutamate NMDA receptor [2], 21 µM.
Turning to `NC(CCCCCP(=O)(O)O)C(=O)O` (configuration not stated) [AP-7], the IC50 at Glutamate NMDA receptor [2] was found to be 302 µM.
In the case of `O=C(O)[C@@H]1C[C@H](CP(=O)(O)O)CCN1` [SELFOTEL], the results for the IC50 at Glutamate NMDA receptor [1], on Glutamate NMDA receptor [2] and on Glutamate NMDA receptor [3] were 0.028 µM, 22.4 µM and above 100 µM, respectively.

(Values after ChEMBL document CHEMBL1126583, “Potent quinoxaline-spaced phosphono alpha-amino acids of the AP-6 type as competitive NMDA antagonists: synthesis and biological evaluation” (J Med Chem, 1993).)
